Published values from different studies.
Protocols differ between the studies behind these lines.
Oprk1: Kappa-type opioid receptor (Oprk1, Mus musculus, UniProt P33534)
BCHE: Cholinesterase (BCHE, Homo sapiens, UniProt P06276)

Compound	target	observed	mode	method	tested at	endpoint	value
CC(C)[C@H](CN1CCc2ccccc2C1)NC(=O)c1cccc(-c2cccc(O)c2)c1	Oprk1	ligand displacement	–	radioligand	10 µM	inhibition	81%
COc1cc(/C=C/C(=O)O)ccc1OCc1cn(CC(=O)Nc2ccc(Cl)cc2Cl)nn1	BCHE	enzyme activity	inhibitor	Ellman	40 µM	inhibition	58.2%
CC(C)[C@H](CN1CCc2ccccc2C1)NC(=O)Cc1c[nH]c2ccccc12	Oprk1	ligand displacement	–	radioligand	10 µM	inhibition	90%
CC(C)CC(=O)OC[C@H]1O[C@@](C#N)(c2ccc3c(N)ncnn23)[C@H](O)[C@@H]1O	Neuronal acetylcholine receptor; alpha3/beta4 (Homo sapiens, UniProt P30926+P32297)	cell-free assay	–	–	20 µM	inhibition	-5%
c1cncc([C@@H]2CCCN2)c1	Muscarinic acetylcholine receptor M5 (CHRM5, Homo sapiens, UniProt P08912)	ligand displacement	–	–	50 µM	inhibition	-2.02%
COc1cc(/C=C/C(=O)O)ccc1OCc1cn(CC(=O)Nc2ccc(C)cc2)nn1	BCHE	enzyme activity	inhibitor	Ellman	40 µM	inhibition	48.5%
[2H]c1c([2H])c([C@]2([2H])CCCN2C(=O)C(C)(C)Oc2ccc3cn[nH]c3c2)c([2H])c([2H])c1C([2H])([2H])[2H]	MAP kinase-interacting serine/threonine-protein kinase 2 (MKNK2, Homo sapiens, UniProt Q9HBH9)	binding	–	competition with immobilised ligand	1 µM	remaining binding	100%
CN1CCC[C@H]1c1cccnc1	Sodium-dependent noradrenaline transporter (SLC6A2, Homo sapiens, UniProt P23975)	ligand displacement	–	–	50 µM	inhibition	8.2%
